Measurements reported in ChEMBL document CHEMBL5532739, “Competitive Microarray Screening Reveals Functional Ligands for the DHX15 RNA G-Quadruplex” (ACS Med Chem Lett, 2024).
The source made the active and inactive calls. No cut-off for these calls is given here.

How the values were obtained:
[1] = Inhibition of DHX15 mRNA translation in rabbit reticulocyte lysate transfected with DHX15-G4-WT-FL incubated for 15 mins by firefly luciferase assay; type: functional, subcellular, Oryctolagus cuniculus
Method in brief: (§1)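 Cell-free translation: in vitro transcribed firefly luciferase reporter RNAs carrying DHX15 5' region (WT or G4-deleted) incubated in rabbit reticulocyte lysate with analyte, dose-dependent; luciferase activity as translation read-out; IC50 from dose-response.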

Quadruplex RNA [2] = test: Binding affinity to DHX15 rG4 (unknown origin) assessed as thermal stability by measuring change in melting temperature at 50 uM by circular dichroism method; type: nucleic-acid assay
Method in brief: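 CD thermal melt of DHX15 rG4 with 50 μM analyte present; stabilization reported as ΔTm.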

Reticulocyte [3] = test: Inhibition of DHX15 mRNA translation in rabbit reticulocyte lysate transfected with DHX15-G4-Del-FL at upto 50 uM incubated for 15 mins by firefly luciferase assay; type: functional, subcellular; conditions: Oryctolagus cuniculus; method in brief: as §1
Quadruplex RNA [4] = test: Displacement of ThT from DHX15 rG4 (unknown origin) at upto 100 uM measured after 15 mins by FID assay relative to control; type: nucleic-acid assay
Method in brief: (§2)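 Fluorescent intercalator displacement on DHX15 rG4, dose-dependent, using thioflavin T or Hoechst 33258 (groove binder) as probe; displacement measured as loss of probe fluorescence.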

[5] = Inhibition of DHX15 mRNA translation in rabbit reticulocyte lysate transfected with DHX15-G4-WT-FL at upto 50 uM incubated for 15 mins by firefly luciferase assay relative to control; type: functional, Oryctolagus cuniculus; conditions: 0.25 h, up to 50 µM; method in brief: as §1
Quadruplex RNA [6] = test: Displacement of Hoechst 33258 from DHX15 rG4 (unknown origin) at 100 uM measured after 15 mins by FID assay relative to control; type: nucleic-acid assay; method in brief: as §2
Quadruplex RNA [7] = test: Binding affinity to DHX15 rG4 (unknown origin) assessed as induction of RNA G quadruplex formation by measuring increase in intensity at 4 to 20 uM in presence of KCl by circular dichroism method; type: nucleic-acid assay; conditions: dose 4-20 µM
Quadruplex RNA [8] = test: Binding affinity to DHX15 rG4 (unknown origin) assessed as dissociation constant measured after 320 secs by SPR analysis; type: nucleic-acid assay
Reticulocyte [9] = test: Inhibition of DHX15 mRNA translation in rabbit reticulocyte lysate transfected with DHX15-G4-Del-FL at 10 uM incubated for 15 mins by firefly luciferase assay; type: functional, subcellular; conditions: Oryctolagus cuniculus; method in brief: as §1
[10] = Inhibition of DHX15 mRNA translation in rabbit reticulocyte lysate transfected with DHX15-G4-WT-FL at 10 uM incubated for 15 mins by firefly luciferase assay relative to control; type: functional; conditions: Oryctolagus cuniculus, 0.25 h; method in brief: as §1

Nc1cc2[nH]c(=O)[nH]c2cc1N1CCCC1
IC50 [1]: 22.9 µM
ΔTm (Quadruplex RNA [2]): 3.6 °C
inhibition (Reticulocyte [3]): inactive
Activity (Quadruplex RNA [4]): 50%
inhibition (INH) [5]: 57%
Activity (Quadruplex RNA [6]): 20%
Activity (Quadruplex RNA [7]): Active
Kd (Quadruplex RNA [8]): 12.6 µM

O=C(O)[C@H]1Cc2ccccc2CN1
Kd (Quadruplex RNA [8]): > 100 µM

O=C(O)[C@@H]1Cc2ccccc2CN1
Kd (Quadruplex RNA [8]): > 100 µM

CN(C)c1ccc(Nc2c3ccc(NC(=O)CCN4CCCC4)cc3nc3cc(NC(=O)CCN4CCCC4)ccc23)cc1
inhibition (Reticulocyte [9]): inactive
inhibition at 10 µM [10]: 67%
